# Reference: ChEMBL document CHEMBL4616723, “Discovery of Antibacterials That Inhibit Bacterial RNA Polymerase Interactions with Sigma Factors” (J Med Chem, 2020)
# Activity calls are given as the source filed them. No cut-off for these calls is given here.
# How the values were obtained:
# Enterobacter cloacae = test: Antibacterial activity against Enterobacter cloacae ATCC 13047 after 20 hrs by CLSI based-broth microdilution method; assay type: functional; settings: subsp. cloacae ATCC 13047, 20 h
# [1] = test system: Staphylococcus saprophyticus; test: Antibacterial activity against Staphylococcus saprophyticus ATCC 15305 after 20 hrs by CLSI based-broth microdilution method; assay type: functional; settings: subsp. saprophyticus ATCC 15305, 20 h
# [2] = Inhibition of Escherichia coli RNAP/sigma-70 protein-protein interaction assessed as reduction in RNA synthesis preincubated for 10 mins followed by sigma-70/DNA template/AGU/ApU/alpha [32P]GTP addition and measured after 10 mins by phosphorimaging analysis
# [3] = Therapeutic index, ratio of CC50 for human HepG2 cells to MIC for Streptococcus pneumoniae ATCC 49619; assay type: toxicity; settings: read-out: TI
# Bacillus subtilis [4] = test: Inhibition of RNAP subunit beta' interaction with sigma factor A assessed as diffusion of RNAP into cytosolic region at 1 to 2 times MIC incubated for 15 mins by confocal microscopy
# Klebsiella pneumoniae = test: Antibacterial activity against Klebsiella pneumoniae ATCC 700603 after 20 hrs by CLSI based-broth microdilution method; assay type: functional; settings: ATCC 700603, 20 h
# Streptococcus pneumoniae [5] = test: Bactericidal activity against Streptococcus pneumoniae ATCC 49619 at 4 to 16 times MIC measured over 6 hrs by time kill assay; assay type: functional, organism-based
# Escherichia coli = test: Antibacterial activity against Escherichia coli ATCC 25922 after 20 hrs by CLSI based-broth microdilution method; assay type: functional; settings: ATCC 25922, 20 h
# Streptococcus agalactiae [6] = test: Antibacterial activity against Streptococcus agalactiae ATCC 12386 after 20 hrs by CLSI based-broth microdilution method; assay type: functional; settings: ATCC 12386, 20 h
# Streptococcus agalactiae [7] = test: Bactericidal activity against Streptococcus agalactiae ATCC 12386 assessed as decrease in CFU count at 16 times MIC measured over 6 hrs by time kill assay; assay type: functional, organism-based
# [8] = test system: Staphylococcus epidermidis; test: Antibacterial activity against Staphylococcus epidermidis ATCC 12228 after 20 hrs by CLSI based-broth microdilution method; assay type: functional; settings: ATCC 12228, 20 h
# [9] = Therapeutic index, ratio of CC50 for human A549 cells to MIC for Streptococcus pneumoniae ATCC 49619; assay type: toxicity; settings: read-out: TI
# A549 = test: Cytotoxicity against human A549 cells after 48 to 72 hrs by MTT assay; assay type: cell-based
# Staphylococcus aureus [10] = test: Effect on total RNA level in Staphylococcus aureus ATCC 29213 at 1/4 to 1/8 times MIC by fluorimetric method; assay type: functional
# Bacillus subtilis [11] = test: Inhibition of RNAP subunit beta' interaction with sigma factor A assessed as RNAP delocalization from nucleoid at 0.5 times MIC incubated for 15 mins by confocal microscopy
# Streptococcus pneumoniae [12] = test: Bacteriostatic activity against Streptococcus pneumoniae ATCC 49619 assessed as decrease in bacterial growth at 4 to 16 times MIC measured over 6 hrs by time kill assay relative to control; assay type: functional
# Streptococcus pneumoniae [13] = test: Antibacterial activity against Streptococcus pneumoniae ATCC 49619 assessed as reduction in pneumolysin release at 0.25 to 0.5 times MIC incubated for 16 to 20 hrs by Western blot analysis; assay type: functional, organism-based
# In short: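 Overnight static culture in brain–heart infusion broth, with or without serially diluted compound; rifampicin and ceftriaxone controls at twofold dilutions from 2 to 0.002 μg/mL; untreated control. […] Western blot probed with rabbit polyclonal anti-pneumolysin (1:1000) and HRP anti-rabbit secondary, ECL chemiluminescence; band intensity normalized to untreated control.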
# Streptococcus pneumoniae [14] = test: Bacteriostatic activity against Streptococcus pneumoniae ATCC 49619 at 1 times MIC measured over 6 hrs by time kill assay; assay type: functional, organism-based
# Staphylococcus aureus [15] = test: Effect on total DNA level in Staphylococcus aureus ATCC 29213 at 1/4 to 1/8 times MIC by fluorimetric method; assay type: functional, organism-based
# HepG2 = test: Cytotoxicity against human HepG2 cells after 48 to 72 hrs by MTT assay; assay type: cell-based
# Pseudomonas aeruginosa = test: Antibacterial activity against Pseudomonas aeruginosa ATCC 27853 after 20 hrs by CLSI based-broth microdilution method; assay type: functional; settings: ATCC 27853, 20 h
# Acinetobacter baumannii = test: Antibacterial activity against Acinetobacter baumannii ATCC 19606 after 20 hrs by CLSI based-broth microdilution method; assay type: functional; settings: ATCC 19606 = CIP 70.34 = JCM 6841, 20 h
# Streptococcus pneumoniae [16] = test: Antibacterial activity against Streptococcus pneumoniae ATCC 49619 assessed as reduction in bacterial ATP production at 0.25 to 16 times MIC measured up to 6 hrs by BacTiter-Glo assay; assay type: functional, organism-based
# In short: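 Log-phase S. pneumoniae, about 1.5 × 10^6 CFU/mL in BHI containing compound at several concentrations, untreated control included; grown at 37 °C, 200 rpm, 5% CO2; samples taken at 0, 2, 4 and 6 h; ATP measured by BacTiter-Glo luminescence; triplicate.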
# Staphylococcus aureus [17] = test: Antibacterial activity against Staphylococcus aureus ATCC 25923 after 20 hrs by CLSI based-broth microdilution method; assay type: functional; settings: ATCC 25923, 20 h
# Staphylococcus aureus [18] = test: Bactericidal activity against Staphylococcus aureus ATCC 25923 assessed as decrease in CFU count at 16 times MIC measured over 6 hrs by time kill assay; assay type: functional, organism-based
# Streptococcus pyogenes = test: Antibacterial activity against Streptococcus pyogenes ATCC 19615 after 20 hrs by CLSI based-broth microdilution method; assay type: functional; settings: ATCC 19615, 20 h
# Streptococcus agalactiae [19] = test: Bacteriostatic activity against Streptococcus agalactiae ATCC 12386 at 16 times MIC measured over 6 hrs by time kill assay; assay type: functional, organism-based
# Staphylococcus aureus [20] = test: Effect on total protein level in Staphylococcus aureus ATCC 29213 at 1/4 to 1/8 times MIC; assay type: functional, organism-based
# Staphylococcus aureus [21] = test: Bacteriostatic activity against Staphylococcus aureus ATCC 25923 at 16 times MIC measured over 6 hrs by time kill assay; assay type: functional, organism-based
# Enterococcus faecalis = test: Antibacterial activity against Enterococcus faecalis ATCC 19433 after 20 hrs by CLSI based-broth microdilution method; assay type: functional; settings: ATCC 19433, 20 h
# Staphylococcus aureus [22] = test: Antibacterial activity against Staphylococcus aureus ATCC 29213 after 20 hrs by CLSI based-broth microdilution method; assay type: functional; settings: ATCC 29213, 20 h
structure (smiles),measurement,setting,value
O=C(O)c1ccc(Cl)cc1NCc1ccc(Sc2ccc(Cl)c(Cl)c2)c([N+](=O)[O-])c1,MIC,Enterobacter cloacae,> 256 µg/mL
same,MIC,[1],2 µg/mL
same,IC50,[2],6.8 µM
same,selectivity ratio,[3],36
same,inhibition,Bacillus subtilis [4],Active
same,MIC,Klebsiella pneumoniae,> 256 µg/mL
same,Activity,Streptococcus pneumoniae [5],inactive
same,MIC,Escherichia coli,> 256 µg/mL
same,MIC,Streptococcus agalactiae [6],2 µg/mL
same,Activity,Streptococcus agalactiae [7],inactive
same,MIC,[8],2 µg/mL
same,selectivity ratio,[9],37
same,CC50,A549,75.7 µM
same,Activity,Staphylococcus aureus [10],Active
same,inhibition,Bacillus subtilis [11],Active
same,log(activity),Streptococcus pneumoniae [12],2
same,Activity,Streptococcus pneumoniae [13],Active
same,Activity,Streptococcus pneumoniae [14],Active
same,Activity,Staphylococcus aureus [15],inactive
same,CC50,HepG2,74.4 µM
same,MIC,Pseudomonas aeruginosa,> 256 µg/mL
same,MIC,Acinetobacter baumannii,> 256 µg/mL
same,Activity,Streptococcus pneumoniae [16],Active
same,MIC,Staphylococcus aureus [17],4 µg/mL
same,Activity,Staphylococcus aureus [18],inactive
same,MIC,Streptococcus pyogenes,1 µg/mL
same,Activity,Streptococcus agalactiae [19],Active
same,Activity,Staphylococcus aureus [20],Active
same,Activity,Staphylococcus aureus [21],Active
same,MIC,Enterococcus faecalis,4 µg/mL
same,MIC,Staphylococcus aureus [22],4 µg/mL
